Glyco luc inh – N-linked glycosylation inhibition; D54 ERlucT glycosylation luciferase reporter, 24 h; percent of 100 nM tunicamycin response; reporter increase, % at 12.5 µM; 0.23% of 360,000 active;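 active = mean luciferase reporter signal, scaled so untreated is 0 and the glycosylation-blocking control 100, at or above a set limit in every replicate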;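 note: luciferase carries N-glycosylation sites so blocking glycosylation raises the light; 0% = median of neutral control wells and 100% = median of 100 nM tunicamycin wells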
FN deposit inh – fibronectin deposition inhibition; AH1F fibroblasts, Alexa488-fibronectin deposition fluorescence, overnight; inhibition, % at 12.6 µM; 0.086% of 350,000 active; AID 743247;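 active = mean inhibition across replicates of 30% or more, regardless of how many single replicates reach that level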;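 note: positive control wells lacked labelled fibronectin entirely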
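Schedule: 1 h cell adhesion before compound, then overnight fibronectin incubation; test system: AH1F fibroblast monolayer depositing Alexa488-labelled fibronectin into matrix; quantity: 10000 AH1F cells per well; probe or stimulus: fluorescent fibronectin at 24 nM final; signal: fluorescence, ex 485 nm, em 525 nm; evaluation: percent inhibition as loss of matrix-bound fibronectin fluorescence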
RAD52 anneal inh – blocks human RAD52 DNA annealing. recombinant RAD52 DNA annealing, FRET fluorescence. inhibition, % at 18.7 µM. 0.46% of 360,000 active. AID 651710;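 active = every replicate showing at least 50% inhibition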
RAD54 branch – RAD54 (human) branch migration inhibition; Q92698; RAD54 Holliday junction branch migration, FAM/BHQ fluorescence; inhibition, % at 10.4 µM; 0.14% of 360,000 active;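 active = mean normalized replicate activity at least 40 and at least half of replicates scoring 40 or more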;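 note: 0% = median of neutral control wells and 100% = median of positive control wells; inhibitors cause a drop in the FAM fluorescence signal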
Target sequence (Q92698 whole entry, looked up): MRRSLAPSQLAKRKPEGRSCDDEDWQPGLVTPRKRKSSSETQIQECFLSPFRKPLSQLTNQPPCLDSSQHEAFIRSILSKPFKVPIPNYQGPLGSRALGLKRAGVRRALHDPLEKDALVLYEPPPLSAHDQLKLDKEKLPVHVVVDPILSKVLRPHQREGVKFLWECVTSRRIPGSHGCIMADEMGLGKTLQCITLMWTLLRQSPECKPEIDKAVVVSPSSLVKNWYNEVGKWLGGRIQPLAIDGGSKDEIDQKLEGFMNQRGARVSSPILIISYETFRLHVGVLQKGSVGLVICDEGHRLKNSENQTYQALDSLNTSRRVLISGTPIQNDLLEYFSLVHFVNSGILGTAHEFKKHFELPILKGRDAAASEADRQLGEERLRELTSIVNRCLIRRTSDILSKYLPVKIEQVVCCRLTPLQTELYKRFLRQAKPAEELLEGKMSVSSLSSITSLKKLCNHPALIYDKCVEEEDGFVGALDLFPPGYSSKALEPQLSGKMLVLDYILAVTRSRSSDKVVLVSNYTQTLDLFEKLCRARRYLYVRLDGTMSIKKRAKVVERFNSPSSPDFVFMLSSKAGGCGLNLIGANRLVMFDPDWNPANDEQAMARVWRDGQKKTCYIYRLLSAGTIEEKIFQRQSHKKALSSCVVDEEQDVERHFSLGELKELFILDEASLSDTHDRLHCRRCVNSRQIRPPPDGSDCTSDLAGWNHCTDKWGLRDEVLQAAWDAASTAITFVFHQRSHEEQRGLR
CaV13 FRET inh – Disruptors of the CACNA1D IQ motif to Ca2+-dependent inactivation inhibitor domain association, primary screening, Förster resonance energy transfer in intact living …; 0.098% of 340,000 active; inhibition, % at 12.3 µM; HEK cells, CFP/YFP FRET ICDI-IQ, plate reader, 10 min; percent FRET-ratio fall versus neutral wells;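 active = mean replicate inhibition of at least 30% and at least 1% of replicates passing that level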;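 note: 0% = median of the neutral control wells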
An asterisk follows results filed as active; ! = a repeat was not active. Most compounds without a hit are left out; they make up all but 0.7% or so of the library.

Cc1cc(C)nc(/N=C(\N)Nc2ccc(OCCC(C)C)cc2)n1 was read as Glyco luc inh 47.9*, FN deposit inh -13.2, RAD52 anneal inh 33.1, RAD54 branch 9.5 and CaV13 FRET inh 9.3.
For Cn1c(=O)[nH]c(=O)c2c1nc(N/N=C/c1cccnc1)n2Cc1ccc(Cl)cc1 the results were Glyco luc inh 53.2*, FN deposit inh 1.7, RAD52 anneal inh -16.8, RAD54 branch -2.9 and CaV13 FRET inh 4.8.
Screening CC1CC(C)CN(C(=O)c2cc(-c3ccncc3)nc3ccccc23)C1 (stereo not drawn) returned Glyco luc inh 1.1, FN deposit inh -0.3, RAD52 anneal inh -6.7, RAD54 branch 3.8 and CaV13 FRET inh -6.3.
C[C@H](CO)N1C[C@H](C)[C@@H](CN(C)C(=O)Cc2ccccc2)OCCCC[C@H](C)Oc2ccc(NC(=O)Nc3ccc(F)cc3)cc2C1=O was read as RAD52 anneal inh -0.7 and RAD54 branch 3.7.
`COc1ccc(NC(=O)N(C)C[C@H]2Oc3ccc(NS(=O)(=O)c4ccc(Cl)cc4)cc3C(=O)N([C@H](C)CO)C[C@H]2C)cc1` gave FN deposit inh -5.1, RAD52 anneal inh 3.2 and RAD54 branch 11.3.
O=[N+]([O-])c1c(Nc2ccc(O)cc2)cc(Cl)c2nonc12 was read as Glyco luc inh -18.1, FN deposit inh 53.9*, RAD52 anneal inh 28.8, RAD54 branch 19.2 and CaV13 FRET inh -4.2.
`O=C(C[C@H]1C=C[C@@H](NC(=O)CN2CCOCC2)[C@H](CO)O1)NCCc1ccccc1` gave RAD52 anneal inh -3.9 and RAD54 branch 2.5.
For COc1ccc2[nH]c(C)cc(=O)c2c1 the results were Glyco luc inh 1.8 and RAD54 branch 0.8.
`CN1CCc2c(sc(NC(=O)Cc3ccccc3)c2C#N)C1` gave Glyco luc inh 0.8, FN deposit inh -5.0, RAD52 anneal inh -10.3, RAD54 branch 3.2 and CaV13 FRET inh 120.5*.
`COc1ccccc1NC(=O)N1CCCCN2[C@H](CO)[C@H](c3ccc(-c4ccccc4)cc3)[C@H]2C1` gave RAD52 anneal inh 51.7* and RAD54 branch -6.0.
`CCOC(=O)c1c(C)[nH]c(-c2csc(N)n2)c1C` gave Glyco luc inh 27.4*, FN deposit inh -11.9, RAD52 anneal inh -25.2 and CaV13 FRET inh 2.5.
For C[C@@H]1CN([C@@H](C)CO)C(=O)CCCn2cc(nn2)CO[C@H]1CN(C)C(=O)Nc1ccc(N2CCN(C)CC2)cc1 the results were FN deposit inh 3.8, RAD52 anneal inh 67.8*!, RAD54 branch 8.7 and CaV13 FRET inh -5.5.
`CO[C@H]1CN(C)C(=O)c2ccc(NC(=O)NC(C)C)cc2OC[C@H](C)N(C(=O)NC(C)C)C[C@@H]1C` gave FN deposit inh -3.9.
C[C@H](CO)N1C[C@H](C)[C@@H](CN(C)C(=O)Nc2ccc(N3CCN(C)CC3)cc2)OCc2cn(nn2)CCCC1=O was read as FN deposit inh -2.4, RAD52 anneal inh 66.5*!, RAD54 branch 5.4 and CaV13 FRET inh -4.8.
`CCN(CC)c1ccc(C(=O)N/N=C/c2ccccc2OC(F)F)cc1` gave Glyco luc inh -3.5, FN deposit inh 40.9*, RAD52 anneal inh -6.2 and CaV13 FRET inh -3.1.
For O=C(Nc1ccc(F)cc1F)C1CCN(c2ncnc3c2sc2cccc(F)c23)CC1 the results were Glyco luc inh 3.4, FN deposit inh -15.2, RAD52 anneal inh -2.6, RAD54 branch -19.3 and CaV13 FRET inh -8.4.
`C[C@@H]1CN(C)C(=O)Cc2cc(N)ccc2O[C@H]1CN(C)C(=O)OC(C)(C)C` gave FN deposit inh -14.7.
`O=C(C[C@@H]1CC[C@@H](NC(=O)C2CCOCC2)[C@@H](CO)O1)NCc1ccccc1Cl` gave FN deposit inh -4.9, RAD52 anneal inh 15.3 and RAD54 branch 5.8.
C[C@@H]1CN(S(=O)(=O)C(C)(C)C)[C@@H](CCO)/C1=C\c1ccccc1 was read as Glyco luc inh -1.7, FN deposit inh 5.0, RAD52 anneal inh -1.2, RAD54 branch 9.0 and CaV13 FRET inh -3.7.
`COCC(=O)Nc1ccc2c(c1)C(=O)N(C)C[C@H](OC)[C@@H](C)CN(C(=O)c1cccnc1)[C@H](C)CO2` gave FN deposit inh 1.8, RAD52 anneal inh -3.6 and RAD54 branch 1.0.
Screening Cc1cc(C)nc(/N=C(\N)Nc2ccc(CC(=O)OC(C)C)cc2)n1 returned Glyco luc inh 48.4*, FN deposit inh -1.3, RAD52 anneal inh 10.9, RAD54 branch -2.6 and CaV13 FRET inh -13.6.
`COC(=O)C[C@H]1CC[C@@H]2[C@@H](COc3ccc(NC(=O)Cc4cccs4)cc3C(=O)N2C)O1` gave FN deposit inh 40.1*, RAD52 anneal inh 4.1 and RAD54 branch 3.6.
For O=C(N/N=C/c1cccs1)c1cccc(S(=O)(=O)Nc2ccc(Cl)cc2)c1 the results were Glyco luc inh 1.4, FN deposit inh 7.4, RAD52 anneal inh -8.9 and CaV13 FRET inh 1.2.
`CN(C)c1ccc2c(c1)[C@H]1C[C@H](CC(=O)NCCN3CCCCC3)O[C@H](CO)[C@H]1O2` gave FN deposit inh -4.3, RAD52 anneal inh 55.8* and RAD54 branch 37.5.
`Cc1ccc(-c2cc(NC=O)c3ncc(-c4cccc(C(=O)N(C)C)c4)n3c2)cc1` gave Glyco luc inh 1.0, FN deposit inh -0.4, RAD52 anneal inh -15.4, RAD54 branch -7.3 and CaV13 FRET inh -3.4.
Screening Cc1[nH]c2ccccc2c1/C=N/NC(=O)c1cc(-c2ccncc2)nc2ccccc12 returned Glyco luc inh 37.3*, FN deposit inh 11.6, RAD52 anneal inh -5.8, RAD54 branch -2.3 and CaV13 FRET inh -5.3.
For COc1ccccc1NC(=O)N1CCCCN2[C@@H](CO)[C@H](c3ccc(-c4ccccc4)cc3)[C@@H]2C1 the results were RAD52 anneal inh 67.2* and RAD54 branch 0.4.
O=C1C(=O)c2cccnc2-c2ncccc21 was read as Glyco luc inh -18.0, FN deposit inh 44.9*, RAD52 anneal inh 41.9 and CaV13 FRET inh -4.2.
Cc1ccc(C23CC4CC(CC(CN)(C4)C2)C3)cc1 was read as Glyco luc inh -1.2, FN deposit inh 1.3, RAD52 anneal inh 4.5 and CaV13 FRET inh -5.6.
CC(C)(O)c1cn([C@@H]2C[C@@H]3O[C@@H](CO)CC[C@@H]3O[C@@H]2CCc2ccc(-c3cccnc3)cc2)nn1 was read as RAD52 anneal inh -7.1.
O=C1C[C@@H](c2ccc(O)cc2)Oc2cc(O)cc(O)c21 was read as Glyco luc inh 0.4, FN deposit inh 5.9, RAD52 anneal inh -15.9, RAD54 branch 4.7 and CaV13 FRET inh -9.3.
`COc1ccc(Cl)cc1NC(=O)CSc1nc(Nc2ccccc2)nc(N2CCOCC2)n1` gave Glyco luc inh -9.5, FN deposit inh 30.6*, RAD52 anneal inh -8.6, RAD54 branch 6.6 and CaV13 FRET inh -5.2.
